MT stabilize HCS = microtubule stabilizers in HeLa cells; HeLa tubulin immunostaining HCS, 24 h; share of cells brighter than vehicle mean+2SD; % tubulin-high responders, % at 10 µM; actives 0.83% (n = 200,000);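 active = plate Z-score above 3 for both tubulin-high and condensed-nucleus cell shares, with cell loss under 80%, at 10 µM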;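 note: anti alpha tubulin signal scored within the nucleus-defined area of each cell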
KCC2 mod = modulators of human KCC2 chloride dependent transport | Q9H2X9 | KCC2 cells, thallium flux FluoZin-2 fluorescence | B-score of Tl+ flux slope (higher = more flux/activation; lower = inhibition) at 10 µM | actives 2.2% (n = 190,000) | AID 1456;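 active = thallium flux slope and its plate-corrected score both differing from the plate sample mean at a set confidence after two filtering rounds, in either direction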;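 note: slope of fluorescence scaled to starting intensity during 10 to 20 s after thallium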
bCat nuc transl = alters nuclear translocation of beta-catenin in HeLa cells | actives 0.3% (n = 190,000) | nuclear translocation activity, % at 5 µM | immunofluorescence imaging | AID 1665;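 active = nuclear translocation activity above 50% at 5 µM, with a well cell count of 50 or more; inconclusive = wells under 50 cells across six images, flagged as toxic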;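 note: per-cell ratio of nuclear to cytoplasmic median beta-catenin stain intensity; plate controls were DMSO negative control for no effect and GSK-3 inhibitor IX positive control for full effect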
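Test system: HeLa cells, endogenous beta-catenin; Compound: single 5 µM dose plus 0.02–20 µM confirmation series; Times: compound exposure 24 h at 37°C; Signal: fluorescence imaging of beta-catenin antibody stain plus DAPI; Read-out: % activation, nuclear-to-cytoplasmic median beta-catenin signal ratio per cell.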
WT yeast gro inh = growth inhibition of WT yeast, mitochondrial fusion screen; actives 2.1% (n = 190,000); AID 1362; inhibition, % at 10 µM; mitochondrial fusion phenotypic screen, WT strain; in the data active = inhibition above about 58%; tested in S. cerevisiae
Pf gamet viab = P. falciparum stage V gametocyte viability inhibition; P. falciparum stage V gametocytes, ATP luminescence, 24 h; inhibition, % at 10.9 µM; actives 0.065% (n = 150,000); AID 743093;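 active = inhibition above the mean plus 3 SD of compounds within the control limits, set per campaign, cut at about 38% in these data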;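 note: 0% = DMSO wells and 100% = medium only without gametocytes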
KCC2 secondary = KCC2 (human) modulation, secondary assay | HEK293-KCC2, thallium flux, FluoZin2 fluorescence; stronger effect = higher value | shares compounds with KCC2 mod | actives 15% (n = 3,700) | normalised thallium flux (F/F0 slope) at 10 µM | AID 1713;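 active = thallium flux slope above the same plate's solvent-only control mean plus 3 SD; inconclusive = the two replicate wells disagree; inactive = no significant difference from solvent-only control wells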
KCC2 bumet counter = thallium flux despite bumetanide block in KCC2 cells, secondary assay 3; shares compounds with KCC2 mod; HEK293-KCC2 + bumetanide/ouabain, thallium flux FluoZin2; stronger effect = higher value; normalized thallium flux at 10 µM; actives 49% (n = 3,700); AID 1714;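 active = thallium entry rate above the same plate's blocked-transporter control wells by more than 3 SD; inconclusive = the two repeat wells disagree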;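 note: raw slope of fluorescence over initial fluorescence between 10 and 20 s after thallium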
KCC2 secondary2 = KCC2 (human) modulation, second secondary assay | normalized thallium flux at 10 µM | actives 23% (n = 3,700) | shares compounds with KCC2 mod | HEK293-KCC2, thallium flux FluoZin2 fluorescence; actives lie on both sides; F/F0 rise rate, 10–20 s post-thallium;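 active = thallium flux slope more than 3 SD above or below the plate's solvent-only control mean, mostly below; inconclusive = the two repeat wells disagreed; inactive = no significant shift from solvent-only controls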;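 note: raw slope with 0.1% DMSO as baseline and bumetanide as block control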
HEK293 Tl flux = parental HEK flux effect, counter-screen; AID 1716; thallium flux rate (normalised fluorescence) at 10 µM; HEK293 parental cells, thallium flux FluoZin2, ouabain; baseline-ratio fluorescence slope, 10–20 s after thallium; actives 46% (n = 3,700); shares compounds with KCC2 mod;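 active = thallium flux rate significantly above the same plate's solvent-only control wells, beyond their mean plus 3 SD; inconclusive = the two replicate wells gave conflicting results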
KCC2 retest ouab = confirmation of human KCC2 modulators with ouabain | shares compounds with KCC2 mod | HEK293-KCC2, thallium flux FluoZin2 fluorescence; bidirectional: low = inhibitor, high = activator | raw Tl+ flux slope (below DMSO = inhibition, above = activation) at 10 µM | actives 48% (n = 3,700);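 active = thallium flux slope beyond 3 SD from same-plate DMSO control mean in most replicates, usually higher, sometimes lower; inconclusive = repeat tests gave conflicting results; inactive = no significant difference from controls in most replicates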;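 note: slope of initial-normalized fluorescence between seconds 10 and 20 after thallium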
HEK293 Tl flux2 = counter-screen for KCC2 modulators: effect in parental HEK293 cells; shares compounds with KCC2 mod; thallium flux FluoZin-2 fluorescence slope; thallium flux slope at 10 µM; actives 33% (n = 3,700);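 active = thallium flux slope above the same plate's solvent-control mean plus 3 SD in both duplicate wells; inconclusive = duplicate wells that disagreed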;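 note: run without ouabain in cells lacking the KCC2 cotransporter; slope of fluorescence scaled to its starting value between 10 and 20 s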
Starred values were filed as active, the others as inactive; ? = inconclusive; . = not tested or not shown. A selection: hits, their analogues and other compounds. The true share with any hit is near 4%.

SMILES	MT stabilize HCS	KCC2 mod	bCat nuc transl	WT yeast gro inh	Pf gamet viab	KCC2 secondary	KCC2 bumet counter	KCC2 secondary2	HEK293 Tl flux	KCC2 retest ouab	HEK293 Tl flux2
COc1ccccc1NS(=O)(=O)c1cc(NC(=O)/C=C/c2cccs2)ccc1N1CCOCC1	3	0.016	0	4	.	.	.	.	.	.	.
C=CCNC(=S)N/N=C/c1ccc(C(F)(F)F)cc1	2	3.5*	2	-4	13	0.012	0.016*	0.036	?	?	?
Cc1nc2ccccc2c2c1C(=O)N(C1CCCCCCC1)C2=O	3	-4.8*	-1	-7	3	0.01	?	0.033	0.0076	0.022	0.01
CCOC(=O)[C@@H]1[C@H]2COc3ccccc3[C@@H]2N2C(=O)N(c3cccc(Cl)c3)C(=O)[C@@]12C	.	.	.	.	-14	.	.	.	.	.	.
CN(C)S(=O)(=O)c1cc(NC(=O)CSc2ncc(C(F)(F)F)cc2Cl)ccc1Cl	2	50*	-4	12	-3	0.0078	0.0047	?	0.0075	0.019	0.011
CC(C)Oc1ccc(CNC(=S)N/N=C/c2ccc([N+](=O)[O-])cc2)cc1	3	3.6*	-2	30	.	0.0093	0.0068	0.034	0.0038	0.021	0.012
CCc1ccc(C2C(C(=O)O)c3ccccc3C(=O)N2C)cc1 (stereo not given)	3	-0.33	-3	-18	.	.	.	.	.	.	.
CCn1ncc(Cl)c1C(=O)NC(=S)Nc1c(C)cc(C)cc1[N+](=O)[O-]	2	85*	-2	36	1	0.033*	0.15*	0.044*	0.076*	0.072*	0.026*
CN1C(c2ccccc2)CC(=NO)CC1c1ccccc1 (stereo not given)	.	.	.	.	-13	.	.	.	.	.	.
O=C(NCCOCCNC(=O)OCc1ccccc1)OCc1ccccc1	3	-0.82	0	3	-14	.	.	.	.	.	.
NC(=S)N/N=C\c1c2ccccc2cc2ccccc12	8	1.2	1	29	4	.	.	.	.	.	.
O=C1CN(c2nc(-c3cccs3)nc3sc4c(c23)CCCC4)CCN1	3	16*	-1	33	-4	0.0075	0.0098*	0.03	0.01*	?	0.01
O=C(Nc1ccccc1N1CCOCC1)c1ccc2c(c1)OCO2	2	-0.46	0	1	7	.	.	.	.	.	.
CCN1C[C@@H]2[C@@H]3C(=O)N(Cc4ccccc4)C(=O)[C@@H]3[C@](Cc3ccccc3)(C1=O)N2C(=O)c1ccc(C(F)(F)F)cc1	.	.	.	.	0	.	.	.	.	.	.
CC1CCCCC1NC(=S)NC(=O)c1ccccc1Br (stereo not given)	4	22*	-1	8	-9	0.0074	0.0097*	0.035	0.014*	0.027*	0.015*
CCSc1nc2sc3c(c2c(=O)n1CC)CCC3	.	.	.	.	-5	.	.	.	.	.	.
N#Cc1c(N2CCCC2)ccc(Br)c1Cl	.	.	2	.	-2	.	.	.	.	.	.
O=C(CN1C(=O)CSc2ccccc21)N1CCc2ccccc21	6	-4.9*	-2	8	.	0.007	0.0055	0.032	0.0084	0.014*	0.011
CC1CC(C)CN(S(=O)(=O)c2ccc(C(=O)OCC(=O)NCCN3C(=O)CSC3=O)cc2)C1 (stereo not given)	4	0.18	1	-10	.	.	.	.	.	.	.
Cc1nnc(SCC(=O)c2cc(C)n(-c3ccc4c(c3)OCO4)c2C)s1	5	-3.3*	3	-15	.	?	0.0031*	0.032	?	0.022	0.0094
CC(C)(CNC(=S)NCCc1ccccc1)CNC(=S)NCCc1ccccc1	2	-5.1*	0	30	.	0.0076	0.0054	?	0.0058	0.013*	0.0094
COc1ccc(CC(=O)Nc2ccc(N3CCOCC3)cc2)cc1S(=O)(=O)N1CCOCC1	.	-0.0092	-1	.	7	.	.	.	.	.	.
COc1ccc2[nH]c(=O)c(CN(Cc3ccccc3OC)Cc3nnnn3CC3CCCO3)cc2c1 (stereo not given)	3	8.6*	0	-7	.	0.0098	0.0051	0.031	0.0073	0.029	0.01
O=C(Nc1ccc(CN2CCOCC2)cc1)c1ccc(-c2ccc(Br)cc2)o1	2	0.055	15	64	17	.	.	.	.	.	.
CCN(CC)S(=O)(=O)c1cccc(NC(=O)C(=O)c2c(-c3ccccc3)cc3ccccn23)c1	1	-2.9*	-2	18	-7	0.0059	0.0037	0.027	0.0073	0.016	0.0099
SMILES	MT stabilize HCS	KCC2 mod	bCat nuc transl	WT yeast gro inh	Pf gamet viab	KCC2 secondary	KCC2 bumet counter	KCC2 secondary2	HEK293 Tl flux	KCC2 retest ouab	HEK293 Tl flux2
Cn1cc(/C=N\NC(=O)C2COc3ccccc3O2)c2ccccc21 (stereo not given)	20	0.49	4	-8	17	.	.	.	.	.	.
O=C(Nn1c(-c2ccncc2)nc2ccccc2c1=O)c1ccc([N+](=O)[O-])cc1Cl	2	-0.00034	-3	-17	.	.	.	.	.	.	.
Cn1nc(CSc2ccccc2)c(C=O)c1Cl	2	-0.0073	1	5	0	.	.	.	.	.	.
COc1ccc(-n2c(C)nc3cc(C(=O)NCCN4CCOCC4)ccc32)cc1	1	-6.3*	.	-15	-26	0.0059	0.0048	0.031	0.0074	0.02	0.01
O=C(CSc1nc2ccccc2c(=O)n1-c1ccc(F)cc1F)c1c[nH]c2ccccc12	3	0.098	0	-8	.	.	.	.	.	.	.
CCOC(=O)COc1ccc(/C=C2\NC(=S)N(CC)C2=O)cc1	3	-6.2*	-2	5	13	0.0068	0.011*	0.029	0.0066	0.014*	0.01
Fc1ccc(-c2nn3c(C4COc5ccccc5O4)nnc3s2)cc1 (stereo not given)	2	-4.5*	-3	16	.	0.0055	0.0045	0.03	0.0079	0.019	0.011
C/C(=N\NC(=S)NCc1ccccc1)c1ccccc1F	2	3.7	-2	-3	9	.	.	.	.	.	.
O=C(O)CSc1ncnc2sc3c(c12)CCCC3	2	12*	-2	-4	.	0.006	0.0065*	?	0.0099*	0.018	0.0093
CC[C@H](CO)Nc1nc(Nc2cccc(Cl)c2)c2ncn(C(C)C)c2n1	.	-2.6*	3	.	.	0.017	0.0047	?	0.0071	0.015	0.01
O=C(CNS(=O)(=O)c1c(Cl)cccc1Cl)OCc1csc(-c2ccccc2)n1	3	-4.1*	-1	20	12	0.0065	0.0042	0.023*	?	0.015*	0.0093
